Test results: ChEMBL document CHEMBL3751740, “New MKLP-2 inhibitors in the paprotrain series: Design, synthesis and biological evaluations” (Bioorg Med Chem, 2016)

Columns and labels:
[1] = tested on: NCI-H460; assay: Growth inhibition of human NCI-H460 cells incubated for 4 days by WST-1 assay; assay type: functional; conditions: NCI-H460, 96 h
Procedure, shortened: (§1)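 Cells were kept at 37 °C under 5% CO2 and plated on day 0 at 500–5000 cells/well. On day 1 they received ten concentrations from 0.0025 to 50 µM (final), in triplicate. On day 4 WST-1 was added, followed by 30 min–4 h incubation and absorbance at 450 nm. GI50 is the concentration killing 50% of cells.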

[2] = tested on: MCF7; assay: Growth inhibition of human MCF7 cells incubated for 4 days by WST-1 assay; assay type: functional; conditions: MCF7, 96 h; procedure, shortened: as §1
[3] = Growth inhibition of human HCT116 cells incubated for 4 days by WST-1 assay; assay type: functional; conditions: HCT-116, 96 h; procedure, shortened: as §1
[4] = Growth inhibition of human PK59 cells incubated for 4 days by WST-1 assay; assay type: functional; conditions: PK-59, 96 h; procedure, shortened: as §1
[5] = molecular target: T1, Chromosome-associated kinesin KIF4A (Homo sapiens) (UniProt O95239); assay: Inhibition of porcine brain microtubule-stimulated human recombinant GST-tagged Kif4A ATPase activity at 1 mM by microplate reader in presence of Mg2+ ATP relative to control
T1 sequence (whole entry): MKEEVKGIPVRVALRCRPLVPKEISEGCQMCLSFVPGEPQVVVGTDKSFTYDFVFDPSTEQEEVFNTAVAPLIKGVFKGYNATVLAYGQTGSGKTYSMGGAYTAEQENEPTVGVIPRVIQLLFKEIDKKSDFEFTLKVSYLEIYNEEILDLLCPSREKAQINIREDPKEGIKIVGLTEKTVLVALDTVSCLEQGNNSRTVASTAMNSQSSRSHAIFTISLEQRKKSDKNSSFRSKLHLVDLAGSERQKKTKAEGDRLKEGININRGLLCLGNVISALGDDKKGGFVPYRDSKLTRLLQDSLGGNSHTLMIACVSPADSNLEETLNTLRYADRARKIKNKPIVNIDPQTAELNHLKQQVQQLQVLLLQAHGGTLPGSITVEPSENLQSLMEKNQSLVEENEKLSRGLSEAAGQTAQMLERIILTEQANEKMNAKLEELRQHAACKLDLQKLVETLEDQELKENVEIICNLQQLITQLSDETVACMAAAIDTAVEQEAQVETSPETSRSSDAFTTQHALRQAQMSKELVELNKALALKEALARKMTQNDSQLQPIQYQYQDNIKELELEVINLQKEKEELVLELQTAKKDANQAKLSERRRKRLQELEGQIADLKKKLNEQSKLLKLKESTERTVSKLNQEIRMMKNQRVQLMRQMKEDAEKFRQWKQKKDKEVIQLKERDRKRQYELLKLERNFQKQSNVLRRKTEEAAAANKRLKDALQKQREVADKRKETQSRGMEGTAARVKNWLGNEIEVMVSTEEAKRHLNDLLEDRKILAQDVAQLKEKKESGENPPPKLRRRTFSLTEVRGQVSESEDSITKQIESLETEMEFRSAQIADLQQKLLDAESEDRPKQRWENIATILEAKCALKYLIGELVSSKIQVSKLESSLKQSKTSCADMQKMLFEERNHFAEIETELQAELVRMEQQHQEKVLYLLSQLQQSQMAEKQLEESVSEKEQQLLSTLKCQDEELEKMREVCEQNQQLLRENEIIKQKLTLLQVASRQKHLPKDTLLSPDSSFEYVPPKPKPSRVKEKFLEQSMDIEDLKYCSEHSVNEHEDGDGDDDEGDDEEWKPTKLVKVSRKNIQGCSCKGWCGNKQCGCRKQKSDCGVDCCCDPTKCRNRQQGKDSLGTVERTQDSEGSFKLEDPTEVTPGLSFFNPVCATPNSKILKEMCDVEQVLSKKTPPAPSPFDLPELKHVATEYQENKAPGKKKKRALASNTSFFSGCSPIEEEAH
Procedure, shortened: (§2)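 Motor domain at 15 µM final, in 7.5 mM PIPES-NaOH pH 7.0 with […], 10 µM Taxol, ELIPA 1 and 2 reagents and 1.25 mg/mL microtubules. AMP-PNP, a slowly hydrolysable ATP analog and general ATPase inhibitor, tested at 1 mM. Reaction started with 1 mM Mg2+ATP at 22 °C and read kinetically at 360 nm. Run in triplicate.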

[6] = molecular target: T2, Kinesin-like protein KIFC3 (Homo sapiens) (UniProt Q9BVG8); assay: Inhibition of porcine brain microtubule-stimulated human recombinant GST-tagged KIFC3 ATPase activity at 1 mM by microplate reader in presence of Mg2+ ATP relative to control; procedure, shortened: as §2
T2 sequence (whole entry): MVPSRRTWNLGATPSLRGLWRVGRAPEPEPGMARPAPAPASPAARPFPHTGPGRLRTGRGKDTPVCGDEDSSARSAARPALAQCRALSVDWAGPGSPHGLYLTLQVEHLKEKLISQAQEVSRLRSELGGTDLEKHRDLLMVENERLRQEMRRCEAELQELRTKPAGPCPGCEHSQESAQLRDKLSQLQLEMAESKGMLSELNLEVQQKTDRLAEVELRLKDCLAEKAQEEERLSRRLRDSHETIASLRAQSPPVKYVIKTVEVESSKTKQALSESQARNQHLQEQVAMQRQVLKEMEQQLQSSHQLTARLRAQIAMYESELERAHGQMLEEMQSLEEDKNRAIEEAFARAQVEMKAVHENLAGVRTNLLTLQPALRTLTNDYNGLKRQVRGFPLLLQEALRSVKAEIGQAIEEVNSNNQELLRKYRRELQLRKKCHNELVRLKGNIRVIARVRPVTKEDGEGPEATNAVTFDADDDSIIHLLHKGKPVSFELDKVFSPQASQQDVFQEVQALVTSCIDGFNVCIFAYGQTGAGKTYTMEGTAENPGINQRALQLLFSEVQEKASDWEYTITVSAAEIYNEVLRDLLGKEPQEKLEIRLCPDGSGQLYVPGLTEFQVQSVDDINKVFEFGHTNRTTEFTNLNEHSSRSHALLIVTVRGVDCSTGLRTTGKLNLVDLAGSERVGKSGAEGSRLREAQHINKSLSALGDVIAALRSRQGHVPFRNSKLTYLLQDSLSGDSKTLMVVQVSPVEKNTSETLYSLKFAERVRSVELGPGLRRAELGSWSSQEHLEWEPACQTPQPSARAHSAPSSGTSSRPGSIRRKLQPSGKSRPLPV

GI50 [1] [µM] | GI50 [2] [µM] | SMILES | GI50 [3] [µM] | GI50 [4] [µM] | inhibition [5] [%] | inhibition [6] [%]
8.2 | 15.8 | COc1ccc2[nH]cc(/C(C#N)=C/c3cccnc3)c2c1 | 32.2 | > 50 | – | –
– | – | Nc1ncnc2c1ncn2[C@@H]1O[C@H](COP(=O)(O)OP(=O)(O)NP(=O)(O)O)[C@@H](O)[C@H]1O | – | – | > 30 | > 30
